Measurements collected from several papers.
Protocols differ between the studies behind these lines.
Nuclear receptor subfamily 4 group A member 2: Nuclear receptor subfamily 4 group A member 2 (Homo sapiens, UniProt P43354)
P2RY14: P2Y purinoceptor 14 (P2RY14, Homo sapiens, UniProt Q15391)
ADRA1B: Alpha-1B adrenergic receptor (ADRA1B, Homo sapiens, UniProt P35368)

The Kd of `O=c1c(O[C@@H]2O[C@H](CO)[C@H](O)[C@H](O)[C@H]2O)c(-c2ccc(O)c(O)c2)oc2cc(O)cc(O)c12` is reported as 198000 nM (Sortase B (srtB, Staphylococcus aureus, UniProt Q2FZE3); binding; SPR).
With `CCC(=O)NS(=O)(=O)c1ccc(-c2c(-c3ccccc3)noc2C)cc1` the Kd was 1600 nM (Nuclear receptor subfamily 4 group A member 2; binding; ITC).
With `CCC1c2ccsc2CCN1Cc1nc2ccc(Cl)cc2n1CCO` (stereo not drawn) the Kd was 20000 nM (DDB1- and CUL4-associated factor 1 (DCAF1, Homo sapiens, UniProt Q9Y4B6); binding; SPR).
With `Cn1nccc1-c1ccc(-c2cc(C(=O)O)cc3cc(-c4ccc(C(F)(F)F)cc4)ccc23)cc1` the Ki was 28.4 nM (P2RY14; ligand displacement in cells; flow cytometry).
`Cc1cc(Oc2ncccc2CN2CCN(c3cccc(Cl)c3)CC2)ccc1-c1c(C)c(=O)[nH]c(=O)n1C` gave a Ki of 646 nM (ADRA1B; ligand displacement; radioligand).
`CCCCCCCCC(=O)c1cc(O)c(O)c(O)c1` gave a Kd of 3400 nM (Nuclear receptor subfamily 4 group A member 2; binding; ITC).
The Ki of `O=C(O)c1cc(-c2ccc([C@H]3C[C@H]4C[C@@H]3CN4)cc2)c2ccc(-c3ccc(C(F)(F)F)cc3)cc2c1` is reported as 1.81 nM (P2RY14; ligand displacement; flow cytometry).
For `CCN(CC)CCCC(C)Nc1ccnc2cc(Cl)ccc12` (stereo not drawn), the Kd was 6800 nM (Nuclear receptor subfamily 4 group A member 2; binding; ITC).
The Ki of `O=C(O)c1cc(-c2ccc(-n3cc(CCOP(=O)(O)O)nn3)cc2)c2ccc(-c3ccc(C(F)(F)F)cc3)cc2c1` is reported as 779 nM (P2RY14; ligand displacement in cells; flow cytometry).
`Cc1cc(Oc2ncccc2CN2CCN(c3cccc(C)c3C)CC2)ccc1-c1c(C)c(=O)[nH]c(=O)n1C` gave a Ki of 4420 nM (ADRA1B; ligand displacement; radioligand).
`O=C(O)c1cc(-c2ccc(-c3ccc(Cl)s3)cc2)c2ccc(-c3ccc(C(F)(F)F)cc3)cc2c1` has a Ki of 1190 nM (P2RY14; ligand displacement in cells; flow cytometry).
For `Cc1cc(Oc2ncccc2CN2CCN(C(c3ccccc3)c3ccccc3)CC2)ccc1-c1c(C)c(=O)[nH]c(=O)n1C`, the Ki was 721 nM (ADRA1B; ligand displacement; radioligand).
With `CN1C(C(=O)Nc2ccccn2)=C(O)c2sc(Cl)cc2S1(=O)=O` the Kd was 1400 nM (Nuclear receptor subfamily 4 group A member 2; binding; ITC).
`COc1ccccc1N1CCN(Cc2cccnc2Oc2ccc(-c3c(C)c(=O)[nH]c(=O)n3C)c(C)c2)CC1` gave a Ki of 1390 nM (ADRA1B; ligand displacement; radioligand).
With `CCCCCCCCCCCCCCCC(=O)OC[C@H](COP(=O)(O)O[C@H]1[C@H](O)[C@@H](OP(=O)(O)O)[C@H](OP(=O)(O)O)[C@@H](OP(=O)(O)O)[C@H]1O)OC(=O)CCCCCCCCCCCCCCC` the Kd was 188 nM (Heat shock protein beta-1 (HSPB1, Homo sapiens, UniProt P04792); binding; MST).
